Assay results published in ChEMBL document CHEMBL4184311, “Design, synthesis, and evaluation of simple phenol amides as ERRγ agonists” (Bioorg Med Chem Lett, 2018).
Activity calls are given as the source filed them. No cut-off for these calls is given here.

Columns and labels:
[1] = target: T1, Estrogen-related receptor gamma (Homo sapiens, UniProt P62508); experiment: Agonist activity at human N-terminal alphaHis-SUMO-tagged ERRgamma-LBD (229 to 458 residues) expressed in Escherichia coli BL21 gold (DE3) cells assessed as decrease in RIP140 peptide recruitment after 2 hrs by TR-FRET assay; conditions: read-out: EC50
T1 sequence (P62508 whole entry): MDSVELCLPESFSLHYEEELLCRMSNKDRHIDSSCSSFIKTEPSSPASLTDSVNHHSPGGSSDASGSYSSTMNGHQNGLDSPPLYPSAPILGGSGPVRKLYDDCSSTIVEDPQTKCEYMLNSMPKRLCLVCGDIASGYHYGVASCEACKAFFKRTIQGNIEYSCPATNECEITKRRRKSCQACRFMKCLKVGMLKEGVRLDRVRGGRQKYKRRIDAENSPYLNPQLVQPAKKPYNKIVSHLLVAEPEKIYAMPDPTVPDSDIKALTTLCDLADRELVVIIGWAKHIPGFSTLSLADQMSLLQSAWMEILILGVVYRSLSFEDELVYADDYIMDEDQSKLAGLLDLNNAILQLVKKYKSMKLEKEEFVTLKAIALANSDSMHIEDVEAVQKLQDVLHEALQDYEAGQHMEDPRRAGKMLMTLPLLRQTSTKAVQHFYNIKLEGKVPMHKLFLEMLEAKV
Outline: (§1)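 Terbium/fluorescein TR-FRET read-out: excitation 340 nm, emission 520 nm (fluorescein) and 490 nm (terbium). The 520/490 nm ratio is expressed as fold change over a DMSO-only control. Values are the arithmetic mean of at least two separate runs.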

[2] = target: T2, Steroid hormone receptor ERR1 (Homo sapiens) (UniProt P11474); experiment: Agonist activity at alphaHis-SUMO-tagged ERRalpha-LBD (unknown origin) assessed as decrease in RIP140 peptide recruitment by TR-FRET assay
T2 sequence (whole entry): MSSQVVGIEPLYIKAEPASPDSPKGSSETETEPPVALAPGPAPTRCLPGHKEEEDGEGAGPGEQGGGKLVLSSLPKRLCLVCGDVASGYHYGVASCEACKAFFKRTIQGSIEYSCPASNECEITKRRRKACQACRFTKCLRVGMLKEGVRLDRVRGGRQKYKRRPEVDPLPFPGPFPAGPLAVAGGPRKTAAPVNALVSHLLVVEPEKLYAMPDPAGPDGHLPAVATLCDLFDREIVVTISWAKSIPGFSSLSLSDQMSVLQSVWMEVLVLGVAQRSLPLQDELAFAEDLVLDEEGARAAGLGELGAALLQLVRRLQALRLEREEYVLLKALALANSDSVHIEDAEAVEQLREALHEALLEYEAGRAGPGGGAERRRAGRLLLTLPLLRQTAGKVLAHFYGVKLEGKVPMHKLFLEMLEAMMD
Outline: (§2)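 Terbium/fluorescein TR-FRET read-out: excitation 340 nm, emission 520 nm (fluorescein) and 490 nm (terbium). The 520/490 nm ratio is expressed as fold change over a DMSO-only control and plotted against concentration to give EC50.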

[3] = target: T3, Steroid hormone receptor ERR2 (Homo sapiens, UniProt O95718); experiment: Agonist activity at alphaHis-SUMO-tagged ERRbeta-LBD (unknown origin) assessed as decrease in RIP140 peptide recruitment by TR-FRET assay; outline: as §2
T3 sequence (O95718 whole entry): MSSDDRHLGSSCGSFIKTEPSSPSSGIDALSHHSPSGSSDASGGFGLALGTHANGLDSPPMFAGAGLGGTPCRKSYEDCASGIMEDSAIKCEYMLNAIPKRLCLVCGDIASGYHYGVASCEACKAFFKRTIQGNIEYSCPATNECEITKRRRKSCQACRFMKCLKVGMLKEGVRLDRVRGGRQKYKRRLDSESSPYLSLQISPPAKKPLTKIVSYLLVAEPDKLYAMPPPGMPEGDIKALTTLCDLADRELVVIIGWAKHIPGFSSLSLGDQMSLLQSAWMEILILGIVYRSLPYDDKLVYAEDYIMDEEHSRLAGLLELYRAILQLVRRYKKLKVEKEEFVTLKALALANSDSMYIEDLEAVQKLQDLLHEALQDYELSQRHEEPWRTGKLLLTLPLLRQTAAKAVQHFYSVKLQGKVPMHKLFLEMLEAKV

[4] = Half life in mouse liver microsomes at 1 uM in presence of NADPH by LC-MS/MS analysis; format: ADME, microsome
[5] = Half life in human liver microsomes at 1 uM in presence of NADPH by LC-MS/MS analysis; format: ADME, microsome
[6] = target: T1, Estrogen-related receptor gamma; experiment: Agonist activity at Gal4 fused ERRgamma-LBD (unknown origin) expressed in HEK293T cells after 20 hrs by UAS-luciferase reporter gene assay; format: cell-based
Outline: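 HEK293T cells carrying Gal4-ERRγ fusion with UAS-luciferase reporter; compounds run as concentration-response curves; counterscreened in parallel against Gal4-VP16::UAS-Luc to flag non-specific activation.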

[7] = Half life in rat liver microsomes at 1 uM in presence of NADPH by LC-MS/MS analysis; format: ADME, microsome
Homo sapiens = species on record: Homo sapiens; experiment: Selectivity ratio of EC50 for alphaHis-SUMO-tagged ERRbeta-LBD (unknown origin) to EC50 for human N-terminal alphaHis-SUMO-tagged ERRgamma-LBD (229 to 458 residues) expressed in Escherichia coli BL21 gold (DE3) cells
[8] = target: T1, Estrogen-related receptor gamma; experiment: Inverse agonist activity at human N-terminal alphaHis-SUMO-tagged ERRgamma-LBD (229 to 458 residues) expressed in Escherichia coli BL21 gold (DE3) cells assessed as decrease in RIP140 peptide recruitment after 2 hrs by TR-FRET assay; outline: as §1
[9] = target: T1, Estrogen-related receptor gamma; experiment: Partial agonist activity at human N-terminal alphaHis-SUMO-tagged ERRgamma-LBD (229 to 458 residues) expressed in Escherichia coli BL21 gold (DE3) cells assessed as increase in RIP140 peptide recruitment after 2 hrs by TR-FRET assay

| Structure (SMILES) | EC50 [1] [µM] | Activity [2] | EC50 [3] [µM] | t1/2 [4] [min] | t1/2 [5] [min] | EC50 [6] [µM] | t1/2 [7] [min] | EC50 [8] [µM] | EC50 [9] [µM] | Ratio EC50 (Homo sapiens) |
| --- | --- | --- | --- | --- | --- | --- | --- | --- | --- | --- |
| CC(C)(C)c1ccc(CCNC(=O)Cc2ccc(O)cc2)cc1 | 0.95 | inactive | 2.7 | – | – | – | – | – | – | – |
| CC(C)(C)c1ccc(CCNC(=O)c2ccc(O)cc2)cc1 | 0.7 | inactive | 0.09 | 3.3 | 6.8 | 4.7 | 1.6 | – | – | 7 to 8 |
| CC(C)(C)c1ccc(CCNC(=O)c2ccccc2O)cc1 | – | – | – | – | – | – | – | 2.9 | – | – |
| CCN(CC)c1ccc(CCNC(=O)c2ccc(O)cc2)cc1 | 0.39 | inactive | 0.63 | 2.2 | 3.1 | – | 3.9 | – | – | – |

Further compounds by falling EC50 [3], results first:

| EC50 [1] [µM] | Activity [2] | EC50 [3] [µM] | t1/2 [4] [min] | t1/2 [5] [min] | EC50 [6] [µM] | t1/2 [7] [min] | EC50 [8] [µM] | EC50 [9] [µM] | Structure (SMILES) | Ratio EC50 (Homo sapiens) |
| --- | --- | --- | --- | --- | --- | --- | --- | --- | --- | --- |
| – | – | 0.045 | – | – | – | – | – | 0.3 | CC(C)(C)c1ccc(CCNC(=O)c2ccc(O)cc2N)cc1 | 7 to 8 |
| 0.95 | – | 0.031 | 1.2 | 2.9 | – | 1.1 | – | – | CC(C)(C)c1ccc(CCNC(=O)c2ccc(O)cc2Cl)cc1 | 30 to 40 |
| 0.76 | – | 0.02 | 1.5 | 3.6 | – | 1.5 | – | – | Cc1cc(O)ccc1C(=O)NCCc1ccc(C(C)(C)C)cc1 | 30 to 40 |
